Screens from PubChem.
Hits are enriched below; roughly 1.4% of the tested compounds scored in any of these assays.
OPRM1-OPRD1 inv: inverse agonists of human mu-delta opioid receptor heterodimerization | cell-based MOR-DOR heterodimer luminescence, inverse agonism | hit rate 0.21% among 340,000 | inhibition, % at 9.3 µM; in the data active means inhibition above about 22%, passing the limit was not always enough;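 further: 0% = cells with DMSO and 100% = wells without cells with DMSO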
Target sequence (P35372 whole entry, looked up): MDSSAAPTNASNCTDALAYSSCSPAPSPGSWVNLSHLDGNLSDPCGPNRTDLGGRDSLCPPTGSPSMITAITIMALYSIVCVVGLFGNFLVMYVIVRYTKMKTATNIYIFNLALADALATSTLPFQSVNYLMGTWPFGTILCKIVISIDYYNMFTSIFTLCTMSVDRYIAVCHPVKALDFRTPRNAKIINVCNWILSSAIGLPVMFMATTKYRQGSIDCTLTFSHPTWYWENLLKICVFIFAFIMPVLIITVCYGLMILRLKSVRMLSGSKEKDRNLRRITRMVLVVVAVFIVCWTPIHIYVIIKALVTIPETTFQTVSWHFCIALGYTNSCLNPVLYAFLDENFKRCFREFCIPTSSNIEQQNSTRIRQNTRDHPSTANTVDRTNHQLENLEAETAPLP
Target sequence (P41143 whole entry, looked up): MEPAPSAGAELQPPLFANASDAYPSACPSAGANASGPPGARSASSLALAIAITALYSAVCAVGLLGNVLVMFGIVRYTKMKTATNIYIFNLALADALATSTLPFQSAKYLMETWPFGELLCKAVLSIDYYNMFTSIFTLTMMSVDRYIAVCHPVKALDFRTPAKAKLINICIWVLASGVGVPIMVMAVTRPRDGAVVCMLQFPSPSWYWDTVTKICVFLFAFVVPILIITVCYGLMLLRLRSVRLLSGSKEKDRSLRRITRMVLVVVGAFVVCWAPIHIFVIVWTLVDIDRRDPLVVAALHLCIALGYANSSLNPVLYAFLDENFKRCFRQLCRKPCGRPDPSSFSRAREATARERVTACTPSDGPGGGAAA
HTR5A inv ctr: counter-screen for OPRM1-OPRD1 inverse agonists: human HTR5A inverse agonism; inhibition, % at 9.3 µM; hit rate 0.083% among 340,000; AID 504634; P47898; HTR5A cell line, luminescence; in the data active means inhibition mostly above about 23%, no sharp cut-off; inactive means mostly below about 18%;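 further: 0% = cells with DMSO and 100% = no-cell wells with DMSO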
MOR-DOR ag: agonists of human mu-delta opioid receptor heterodimerization. P35372+P41143. hit rate 0.3% among 340,000. cells, OPRM1-OPRD1 heterodimerization, luminescence. AID 504326. activation, % at 9.3 µM; in the data active means activation above about 18%;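 further: 0% = vehicle-treated cells and 100% = reference agonist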
HTR5A ag ctr: HTR5A agonism, opioid heterodimer counter-screen | hit rate 0.61% among 340,000 | activation, % at 9.3 µM | HTR5A agonist assay, luminescence, cell-based; in the data active means activation mostly above about 9.5%, no sharp cut-off; inactive means mostly below about 7.6%;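 further: 0% = cells with vehicle only and 100% = reference agonist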
Lipid droplet: modulators of hepatic lipid droplet formation. AML12 mouse hepatocytes, oleate lipid droplets, BODIPY imaging. hit rate 0.4% among 240,000. inhibition, % at 6.5 µM;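 active means lipid droplet intensity inhibited by at least 50%, with more than 500 cells counted; inconclusive means wells with under 300 cells, treated as cytotoxic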
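Material – mouse AML12 hepatocyte cell line, fixed after treatment · Compound dosing – one dose, 6.5 µM compound · Times – compound with oleate, overnight · Measured by – Image-based BODIPY and DAPI two-channel analysis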
Lipid drop inh: confirmation of inhibitors of hepatic lipid droplet formation | shares compounds with Lipid droplet | AML12 mouse hepatocytes, BODIPY lipid droplet imaging; droplets induced with 100 µM oleic acid | inhibition, % at 5.2 µM | hit rate 65% among 870 | AID 463183;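 active means inhibition of lipid droplet metric at least 50%, with more than 300 cells in each of four replicates; inconclusive means wells under 300 cells, flagged as toxic or low count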;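 further: plate controls were DMSO with oleic acid for no effect and 5 µM Triacsin-C for full effect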
AML12 cytotox: toxic to AML12 mouse hepatocytes in counter-screen | shares compounds with Lipid droplet | DAPI nuclear morphology cytotoxicity imaging; active compounds read high; cells fed 100 µM oleate overnight | z-score at 5 µM | hit rate 3% among 870 | AID 463200; in the data active means z-score above about 6.3;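 further: compound exposure lasted overnight at 37 °C before fixation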
AML12 tox ATP: AML12 hepatocyte cytotoxicity, confirmed. shares compounds with Lipid droplet. AML12 mouse hepatocyte viability, ATP luminescence; cells loaded with 100 µM oleic acid. cytotoxicity, % at 50 µM. 530 tested, under 10 active;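 active means cytotoxicity above 50% in each of four replicates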;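 further: compound exposure lasted overnight at 37 °C before the ATP read; 0% = DMSO-treated cells and 100% = wells with no cells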
The depositor's hits bear a star; ? = inconclusive; / = no result given.

SMILES | OPRM1-OPRD1 inv | HTR5A inv ctr | MOR-DOR ag | HTR5A ag ctr | Lipid droplet | Lipid drop inh | AML12 cytotox | AML12 tox ATP
Cn1c(NC(=O)c2cccc(Cn3cc(Cl)cn3)c2)nc2ccccc21 | -7 | -7 | 1 | 2 | 0 | / | / | /
Cc1occc1C(=O)N/N=C/c1ccc(OCc2ccccc2)cc1 | -29 | -5 | 6 | 3 | 60* | 17 | 0.71 | /
CCOc1ccc(C(=O)OCC(=O)Nc2cc(C)on2)cc1OCC | 13 | -15 | -3 | 1 | 80* | 106* | -0.18 | 11
CC(C)COc1cccc(-c2cc(C(=O)Nc3ccon3)c3ccccc3n2)c1 | -20 | -7 | 4 | 3 | 50* | 81* | 0.025 | -10
O=C(NCCc1ccccc1)C(=O)NCC1OCCCN1S(=O)(=O)c1ccc(F)cc1 (stereo not given) | 12 | 1 | -2 | 2 | -2 | / | / | /
CCOC(=O)c1ccc(N2CCN(c3ccccc3F)CC2)c(NC(=O)Nc2ccccc2)c1 | -7 | 7 | 1 | 6 | 52* | 100* | -0.15 | -5
COc1cccc(NC(=O)N2CCCC2C(=O)Nc2ccc3c(c2)OCO3)c1 (stereo not given) | 4 | -11 | -1 | 9 | 22 | / | / | /
CCC(=O)N1N=C(c2cccs2)CC1c1ccc(OC)cc1 (stereo not given) | 6 | 1 | -1 | 0 | -2 | / | / | /
O=S(=O)(/N=C(/Nc1ccccn1)c1ccccc1)c1ccc(F)cc1 | 1 | 3 | 0 | 0 | -2 | / | / | /
Cc1cccc(NC(=S)N/N=C/c2cccc([N+](=O)[O-])c2)c1 | -2 | 2 | 0 | 0 | -18 | / | / | /
COc1cccc(CN(C(=O)/C=C/c2ccco2)C2CCS(=O)(=O)C2)c1 (stereo not given) | 4 | 14 | -1 | -1 | 3 | / | / | /
CC(=O)Nc1cccc(OCC(=O)NC(C)c2ccc3ccccc3c2)c1 (stereo not given) | -16 | 4 | 2 | 2 | 68* | 38 | 0.15 | /
O=C(c1ccc(Cl)cc1)N(Cc1ccco1)C1CCS(=O)(=O)C1 (stereo not given) | 9 | -11 | -1 | -3 | -9 | / | / | /
CCc1ccc(OC)c(S(=O)(=O)NCc2cccs2)c1 | -2 | -20 | 0 | 7 | / | / | / | /
COc1ccccc1NNC(=O)c1cc(C(C)(C)C)nn1Cc1ccccc1 | 19 | -12 | -4 | 7 | 0 | / | / | /
CCOc1ccc(CCNC(=O)CCc2nc(-c3ccc(OC)cc3)no2)cc1OCC | 5 | 27 | -1 | -1 | 69* | 108* | -0.28 | 11
COC(=O)c1c(N2C(=O)[C@H]3[C@@H](C2=O)[C@]2(C(=O)Nc4c(C)cc(C)cc42)N2CCC[C@@H]32)sc(C)c1C | -12 | 7 | 2 | -3 | 68* | 32 | 0.064 | /
COc1ccc(C2CC(c3cccs3)=NN2C(=O)c2ccc(Br)o2)cc1 (stereo not given) | -23 | -17 | 5 | 3 | 83* | 93* | 0.47 | -11
COc1ccc(NS(=O)(=O)c2ccc(NC(=S)NCC3CCCO3)cc2)cc1 (stereo not given) | 0 | 15 | 0 | 2 | 84* | 100* | -0.39 | 19
CC1CCN(CCCNC(=O)C2CCN(S(=O)(=O)N3CCCCC3)CC2)CC1 | 12 | -14 | -2 | 0 | / | / | / | /
Cc1cccc2sc(NC(=O)CN(C)S(=O)(=O)c3cccs3)nc12 | 10 | 0 | -2 | 0 | 56* | 95* | -0.78 | 9
Cc1ccc2c(c1)C1CN(C)CCC1N2Sc1ccccc1[N+](=O)[O-] (stereo not given) | / | / | / | / | 0 | / | / | /
NS(=O)(=O)c1ccc(NNC(=O)c2sccc2Cl)cc1 | 9 | 2 | -2 | 2 | -9 | / | / | /
CC1CCN(C(=O)c2[nH]cnc2C(=O)N2CCN(c3ccccc3)CC2)CC1 | 22 | -24 | -5 | 2 | / | / | / | /
CC(C)(C)C(=O)Cn1c(=O)n(CC2CCCO2)c(=O)c2ccccc21 (stereo not given) | 12 | 3 | -2 | 0 | 55* | 9 | -0.42 | /
SMILES | OPRM1-OPRD1 inv | HTR5A inv ctr | MOR-DOR ag | HTR5A ag ctr | Lipid droplet | Lipid drop inh | AML12 cytotox | AML12 tox ATP
CCOC(=O)C1Oc2ccccc2C(c2cccc3ccccc23)=C1C(=O)OC (stereo not given) | 1 | 9 | 0 | -2 | / | / | / | /
COc1cc(NC(=O)c2ccco2)c(OC)cc1NC(=O)CCC(=O)Nc1cc(C)cc(C)c1 | 4 | 1 | -1 | 1 | 97* | 107* | -0.15 | 56*
COc1cc(N2CCCC2)c(OC)cc1/C=C(/C#N)c1ccc(F)cc1 | 11 | -15 | -2 | -4 | 50* | 41 | 0.66 | /
COc1ccc2nc(NC(=O)c3sc4nc(C)cc(C)c4c3N)sc2c1 | -7 | 7 | 1 | -3 | -1 | / | / | /
Cc1ccc(S(=O)(=O)N(C)C)cc1NC(=S)Nc1ccc2cn[nH]c2c1 | -1 | -21 | 0 | 7 | 56* | 25 | -0.93 | /
CCOC(=O)N1CCC(C(=O)NNC(=O)c2ccc(Cl)cc2Cl)CC1 | 3 | 16 | -1 | 0 | -1 | / | / | /
Cc1ccc(C(C(=O)NC(C)(C)C)N(Cc2ccco2)C(=O)CCC(=O)Nc2ccccn2)cc1 (stereo not given) | 12 | -9 | -2 | 3 | 50* | 44 | 0.56 | /
Cc1ccc(-n2nc3c(=O)n(CC(=O)NCCCc4ccccc4)nc(C)c3c2C)cc1 | 6 | -15 | -1 | 4 | 65* | 81* | -0.42 | 27
C=CCN1C(=O)c2ccccc2Sc2ccc(C(=O)NC(C)C)cc21 | 15 | -7 | -3 | 2 | 0 | / | / | /
CC(=O)c1cccc(N=Nc2c(-c3ccccc3)[nH]n(-c3ccccc3)c2=O)c1 | 13 | 4 | -3 | -1 | 101* | 110* | -0.35 | -1
O=C(COC(=O)Cc1ccsc1)Nc1ccc(Cl)c(S(=O)(=O)N2CCOCC2)c1 | 11 | -3 | -2 | 1 | 0 | / | / | /
CCCC[n+]1ccn(-c2nc3c([N+](=O)[O-])cccc3n2C)c1 | 15 | 6 | -3 | -2 | -7 | / | / | /
Cc1nc(CC(=O)NNS(=O)(=O)c2cccc(Cl)c2Cl)cs1 | 7 | 9 | -1 | -2 | / | / | / | /
CC1CC(C)CN(C(=O)CSCC(=O)Nc2nc(-c3cccs3)cs2)C1 (stereo not given) | 1 | 10 | 0 | 1 | 56* | 108* | -0.11 | 9
CCOc1ccc(C2=NNC(c3cccs3)=Nc3ccc(OC)cc32)cc1OCC | -1 | -17 | 0 | 5 | 55* | 71* | 0.57 | 20
CCN(CCn1cccn1)C(=O)c1cc(COc2ccc(F)cc2Cl)on1 | 10 | 8 | -2 | -3 | 55* | -25 | -0.41 | /
Nc1n[nH]c(N)c1N=Nc1ccc2c(c1)OCO2 | 9 | 5 | -2 | 1 | 14 | / | / | /
